From ChEMBL document CHEMBL4406821, “Novel dual inhibitors targeting CDK4 and VEGFR2 synergistically suppressed cancer progression and angiogenesis” (Eur J Med Chem, 2019)
The source made the active and inactive calls. No cut-off for these calls is given here.

Experiments:
[1] = target: Serine/threonine-protein kinase STK11 (Homo sapiens) (UniProt Q15831); experiment: Inhibition of recombinant human full length LKB1 at 1 uM using LSNLYHQGKFLQTFCGSPLYRRR as substrate incubated for 40 mins in presence of [gamma-33P]-ATP by scintillation counting method relative to control
[2] = target: Dual specificity mitogen-activated protein kinase kinase 4 (Mus musculus) (UniProt P47809); experiment: Inhibition of recombinant mouse MKK4 (34 to end residues) at 1 uM using unactive JNK1a1 as substrate incubated for 40 mins in presence of [gamma-33P]-ATP by scintillation counting method relative to control
[3] = target: MAPK/MAK/MRK overlapping kinase (Homo sapiens) (UniProt Q9UQ07); experiment: Inhibition of recombinant human MOK (1 to 343 residues) at 1 uM using RSRSRSRSRSRSRSR as substrate incubated for 40 mins in presence of [gamma-33P]-ATP by scintillation counting method relative to control
[4] = target: SRSF protein kinase 2 (Homo sapiens) (UniProt P78362); experiment: Inhibition of recombinant human SRPK2 (46 to end residues) at 1 uM using RSRSRSRSRSRSRSR as substrate incubated for 40 mins in presence of [gamma-33P]-ATP by scintillation counting method relative to control
[5] = target: Serine/threonine-protein kinase B-raf (Homo sapiens) (UniProt P15056); experiment: Inhibition of recombinant human B-Raf (416 to end residues) at 1 uM using myelin as substrate incubated for 40 mins in presence of [gamma-33P]-ATP by scintillation counting method relative to control
Method in brief: (§1)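 Kinase panel profiling at 1 μM performed by Eurofins KinaseProfiler; percent inhibition reported as mean of two independent experiments.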

[6] = test system: Fibroblast growth factor receptor 2 (Homo sapiens), P21802 [N549H]; experiment: Inhibition of recombinant human FGFR2 N549H mutant (456 to 770 residues) at 1 uM using GGEEEEYFELVKKKK as substrate incubated for 40 mins in presence of [gamma-33P]-ATP by scintillation counting method relative to control
[7] = VRT (0 to t) in Sprague-Dawley rat at 10 mg/kg, iv by HPLC-MS analysis; type: ADME, organism-based; conditions: in vivo
HeLa = experiment: Induction of apoptosis in human HeLa cells assessed as increase in early apoptotic cells at 20 to 40 nM incubated for 48 hrs by annexin V FITC and propidium iodide staining based flow cytometry; type: functional, cell-based
Method in brief: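 Cells were treated for 48 h, stained with FITC Annexin V and PI, and analyzed by flow cytometry to count early and late apoptotic cells.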

[8] = Toxicity in NOD/SCID BALB/c mouse xenografted with human SiHa cells assessed as effect on blood parameter by measuring platelet content at 40 mg/kg, po administered once two days for 4 times by hematology analyzer; type: organism-based; conditions: in vivo
[9] = target: Death-associated protein kinase 3 (Homo sapiens) (UniProt O43293); experiment: Inhibition of recombinant human ZIPK (1 to 290 residues) at 1 uM using KKLNRTLSFAEPG as substrate incubated for 40 mins in presence of [gamma-33P]-ATP by scintillation counting method relative to control
T47D [10] = experiment: Antiproliferative activity against human T47D cells assessed as reduction in cell viability at 20 to 40 nM incubated for 48 hrs by EdU staining based laser scanning confocal microscopy; type: functional
Method in brief: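 Cells, 5×10^4, were seeded in 24-well plates and treated for 48 h. They were then labeled using an EdU Apollo 488 imaging kit with Hoechst 33342 nuclear stain and imaged by laser scanning confocal microscopy. Percent EdU-positive cells = EdU-positive/Hoechst-stained × 100%.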

[11] = test system: Epidermal growth factor receptor (Homo sapiens), P00533 [L861Q]; experiment: Inhibition of recombinant human EGFR L861Q mutant (696 to end residues) at 1 uM using poly(Glu, Tyr) 4:1 as substrate incubated for 40 mins in presence of [gamma-33P]-ATP by scintillation counting method relative to control
[12] = target: MAP kinase-activated protein kinase 5 (Homo sapiens) (UniProt Q8IW41); experiment: Inhibition of recombinant human full length PRAK at 1 uM using KKLRRTLSVA as substrate incubated for 40 mins in presence of [gamma-33P]-ATP by scintillation counting method relative to control
[13] = target: Serine/threonine-protein kinase NLK (Homo sapiens) (UniProt Q9UBE8); experiment: Inhibition of recombinant human NLK (121 to end residues) at 1 uM using myelin basic protein as substrate incubated for 40 mins in presence of [gamma-33P]-ATP by scintillation counting method relative to control
[14] = target: Mitogen-activated protein kinase 1 (Homo sapiens) (UniProt P28482); experiment: Inhibition of recombinant human full length MAPK2 at 1 uM using myelin basic protein as substrate incubated for 40 mins in presence of [gamma-33P]-ATP by scintillation counting method relative to control
Method in brief: (§2)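 Tested at a single 1 uM in an outsourced commercial kinase-profiling panel, read as percent inhibition. Each value is the mean of two independent experiments.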

[15] = target: Protein kinase C iota type (Homo sapiens) (UniProt P41743); experiment: Inhibition of recombinant human full length PKCiota at 1 uM using ERMRPRKRQGSVRRRV as substrate incubated for 40 mins in presence of [gamma-33P]-ATP by scintillation counting method relative to control
[16] = target: Tyrosine-protein kinase Blk (Homo sapiens) (UniProt P51451); experiment: Inhibition of recombinant full length human BLK at 1 uM using poly(Glu, Tyr) 4:1 as substrate incubated for 40 mins in presence of [gamma-33P]-ATP by scintillation counting method relative to control; method in brief: as §1
[17] = target: Casein kinase II subunit alpha' (Homo sapiens) (UniProt P19784); experiment: Inhibition of recombinant human full length CK2alpha2 at 1 uM using RRRDDDSDDD as substrate incubated for 40 mins in presence of [gamma-33P]-ATP by scintillation counting method relative to control
[18] = target: Tau-tubulin kinase 2 (Homo sapiens) (UniProt Q6IQ55); experiment: Inhibition of recombinant human TTBK2 (1 to331 residues) at 1 uM using casein as substrate incubated for 40 mins in presence of [gamma-33P]-ATP by scintillation counting method relative to control; method in brief: as §2
[19] = target: Tyrosine-protein kinase Fes/Fps (Homo sapiens) (UniProt P07332); experiment: Inhibition of recombinant human FES (2 to end residues) at 1 uM using poly(Glu, Tyr) 4:1 as substrate incubated for 40 mins in presence of [gamma-33P]-ATP by scintillation counting method relative to control
T47D [20] = experiment: Inhibition of colony formation in human T47D cells at 40 nM incubated for 5 days by crystal violet staining based light microscopy; type: functional, cell-based
Method in brief: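 MDA-MB-231, T-47D, SiHa and HeLa cells seeded at 4×10^3/well and cultured with varying concentrations of drug or vehicle for 5 days. Fixed in 20% methanol, stained with 0.5% crystal violet, photographed under light microscopy. DMEM (T-47D) with 10% FBS, 37°C, 5% CO2.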

[21] = target: Vascular endothelial growth factor receptor 2 (Homo sapiens, UniProt P35968); conditions: HUVEC, 40 nM
Chain of Vascular endothelial growth factor receptor 2 (P35968 whole entry): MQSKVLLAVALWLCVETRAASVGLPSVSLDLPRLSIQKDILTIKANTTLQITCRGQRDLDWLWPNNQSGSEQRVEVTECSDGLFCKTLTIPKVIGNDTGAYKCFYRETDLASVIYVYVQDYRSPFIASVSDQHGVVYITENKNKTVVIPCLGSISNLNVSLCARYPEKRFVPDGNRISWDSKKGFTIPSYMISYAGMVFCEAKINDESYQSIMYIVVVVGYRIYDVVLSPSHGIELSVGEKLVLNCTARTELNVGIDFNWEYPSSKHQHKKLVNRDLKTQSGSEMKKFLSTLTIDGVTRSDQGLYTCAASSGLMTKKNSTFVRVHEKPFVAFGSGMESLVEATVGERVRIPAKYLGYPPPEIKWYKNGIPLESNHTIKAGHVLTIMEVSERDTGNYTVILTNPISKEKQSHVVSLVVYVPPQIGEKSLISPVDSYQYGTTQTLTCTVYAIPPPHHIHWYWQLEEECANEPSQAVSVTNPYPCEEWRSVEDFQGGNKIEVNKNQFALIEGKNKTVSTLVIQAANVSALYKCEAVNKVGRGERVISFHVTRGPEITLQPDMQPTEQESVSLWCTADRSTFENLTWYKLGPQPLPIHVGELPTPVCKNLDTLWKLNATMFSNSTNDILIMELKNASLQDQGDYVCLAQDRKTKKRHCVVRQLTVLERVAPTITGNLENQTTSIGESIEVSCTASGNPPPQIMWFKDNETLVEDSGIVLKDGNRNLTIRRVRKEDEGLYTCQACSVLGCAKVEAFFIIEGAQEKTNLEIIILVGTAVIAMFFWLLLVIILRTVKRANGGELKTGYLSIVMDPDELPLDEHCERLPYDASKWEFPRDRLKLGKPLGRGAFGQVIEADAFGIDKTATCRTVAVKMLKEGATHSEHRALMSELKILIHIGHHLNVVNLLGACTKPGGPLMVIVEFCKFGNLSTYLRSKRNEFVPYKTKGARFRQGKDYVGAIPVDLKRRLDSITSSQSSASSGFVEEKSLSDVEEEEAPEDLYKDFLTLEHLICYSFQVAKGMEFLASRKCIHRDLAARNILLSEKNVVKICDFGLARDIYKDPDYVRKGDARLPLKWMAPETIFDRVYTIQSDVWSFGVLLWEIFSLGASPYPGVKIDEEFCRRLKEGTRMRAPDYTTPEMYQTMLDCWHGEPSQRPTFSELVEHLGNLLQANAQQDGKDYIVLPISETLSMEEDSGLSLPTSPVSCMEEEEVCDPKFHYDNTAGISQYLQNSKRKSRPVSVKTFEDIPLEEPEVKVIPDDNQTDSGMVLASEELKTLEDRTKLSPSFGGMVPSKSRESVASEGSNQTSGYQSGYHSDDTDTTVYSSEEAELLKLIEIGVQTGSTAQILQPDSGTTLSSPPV

Chain of Mitogen-activated protein kinase 1 (Homo sapiens) (P28482 whole entry): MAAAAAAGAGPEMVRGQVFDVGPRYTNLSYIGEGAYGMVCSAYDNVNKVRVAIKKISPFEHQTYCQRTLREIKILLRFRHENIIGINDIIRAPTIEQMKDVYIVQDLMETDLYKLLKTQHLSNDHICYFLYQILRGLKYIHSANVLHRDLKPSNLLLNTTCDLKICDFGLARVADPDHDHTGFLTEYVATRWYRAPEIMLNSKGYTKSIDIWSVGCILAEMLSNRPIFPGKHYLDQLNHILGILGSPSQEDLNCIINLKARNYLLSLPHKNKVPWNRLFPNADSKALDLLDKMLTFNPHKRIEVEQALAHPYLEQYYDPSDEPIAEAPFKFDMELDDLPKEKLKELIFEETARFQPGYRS
Chain of Fibroblast growth factor receptor 2 (Homo sapiens), P21802 [N549H] (P21802 whole entry N549H, the tested form may be a part): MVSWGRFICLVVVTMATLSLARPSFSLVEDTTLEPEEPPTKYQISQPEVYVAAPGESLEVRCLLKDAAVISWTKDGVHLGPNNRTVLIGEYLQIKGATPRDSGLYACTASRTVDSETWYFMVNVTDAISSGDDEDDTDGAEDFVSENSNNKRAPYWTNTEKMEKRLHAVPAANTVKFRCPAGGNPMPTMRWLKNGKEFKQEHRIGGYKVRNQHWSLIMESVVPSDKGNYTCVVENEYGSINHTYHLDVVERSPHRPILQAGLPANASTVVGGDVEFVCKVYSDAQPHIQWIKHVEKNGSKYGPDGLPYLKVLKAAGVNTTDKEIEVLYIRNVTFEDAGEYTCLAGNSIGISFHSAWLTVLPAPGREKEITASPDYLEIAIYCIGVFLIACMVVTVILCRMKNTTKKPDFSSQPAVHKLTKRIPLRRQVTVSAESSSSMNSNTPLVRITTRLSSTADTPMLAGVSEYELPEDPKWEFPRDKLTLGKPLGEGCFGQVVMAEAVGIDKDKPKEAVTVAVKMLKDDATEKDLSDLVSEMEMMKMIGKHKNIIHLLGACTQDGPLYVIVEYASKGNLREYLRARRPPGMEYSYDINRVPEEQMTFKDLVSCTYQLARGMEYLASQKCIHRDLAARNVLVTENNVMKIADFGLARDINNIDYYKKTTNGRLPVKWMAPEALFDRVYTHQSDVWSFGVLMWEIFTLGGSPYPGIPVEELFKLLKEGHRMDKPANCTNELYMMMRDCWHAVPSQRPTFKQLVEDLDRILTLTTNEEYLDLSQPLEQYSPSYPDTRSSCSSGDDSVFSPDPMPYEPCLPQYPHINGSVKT
Chain of Casein kinase II subunit alpha' (Homo sapiens) (P19784 whole entry, looked up, the tested form may be a part): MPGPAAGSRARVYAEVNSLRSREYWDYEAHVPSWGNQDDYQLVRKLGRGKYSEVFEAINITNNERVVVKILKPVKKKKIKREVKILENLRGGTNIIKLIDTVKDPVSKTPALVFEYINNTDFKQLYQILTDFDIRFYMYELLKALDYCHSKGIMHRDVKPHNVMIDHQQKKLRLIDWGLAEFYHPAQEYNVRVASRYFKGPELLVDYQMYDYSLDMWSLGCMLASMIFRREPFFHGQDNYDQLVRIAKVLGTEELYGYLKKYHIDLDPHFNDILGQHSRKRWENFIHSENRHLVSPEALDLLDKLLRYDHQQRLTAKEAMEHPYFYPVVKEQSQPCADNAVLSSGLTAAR
Chain of Death-associated protein kinase 3 (Homo sapiens) (O43293 whole entry, looked up, the tested form may be a part): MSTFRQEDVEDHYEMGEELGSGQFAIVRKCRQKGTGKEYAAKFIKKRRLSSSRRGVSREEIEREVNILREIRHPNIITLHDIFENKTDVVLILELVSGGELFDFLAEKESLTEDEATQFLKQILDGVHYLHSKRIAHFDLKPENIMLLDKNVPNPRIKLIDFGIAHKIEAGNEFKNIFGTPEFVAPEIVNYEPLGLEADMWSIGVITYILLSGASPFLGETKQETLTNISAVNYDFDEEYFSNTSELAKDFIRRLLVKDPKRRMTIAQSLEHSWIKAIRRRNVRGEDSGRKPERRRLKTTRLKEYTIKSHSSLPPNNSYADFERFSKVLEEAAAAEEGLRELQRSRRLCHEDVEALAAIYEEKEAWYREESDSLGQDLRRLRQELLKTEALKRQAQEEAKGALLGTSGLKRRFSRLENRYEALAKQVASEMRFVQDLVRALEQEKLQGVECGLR
Chain of Tyrosine-protein kinase Blk (Homo sapiens) (P51451 2-505 limits assumed): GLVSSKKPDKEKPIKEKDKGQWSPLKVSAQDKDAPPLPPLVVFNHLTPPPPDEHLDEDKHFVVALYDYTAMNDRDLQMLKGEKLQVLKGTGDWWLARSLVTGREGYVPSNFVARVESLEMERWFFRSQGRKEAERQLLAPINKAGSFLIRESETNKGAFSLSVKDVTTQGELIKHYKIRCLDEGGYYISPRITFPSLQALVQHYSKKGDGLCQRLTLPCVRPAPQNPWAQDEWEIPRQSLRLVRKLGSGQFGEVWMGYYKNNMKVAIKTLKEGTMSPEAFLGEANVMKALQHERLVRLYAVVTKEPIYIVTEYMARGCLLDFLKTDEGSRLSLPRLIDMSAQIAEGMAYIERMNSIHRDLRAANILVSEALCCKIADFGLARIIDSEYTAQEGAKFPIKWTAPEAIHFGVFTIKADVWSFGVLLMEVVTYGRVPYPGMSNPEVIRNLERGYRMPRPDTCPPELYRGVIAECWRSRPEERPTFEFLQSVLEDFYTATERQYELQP
Chain of MAP kinase-activated protein kinase 5 (Homo sapiens) (Q8IW41 whole entry): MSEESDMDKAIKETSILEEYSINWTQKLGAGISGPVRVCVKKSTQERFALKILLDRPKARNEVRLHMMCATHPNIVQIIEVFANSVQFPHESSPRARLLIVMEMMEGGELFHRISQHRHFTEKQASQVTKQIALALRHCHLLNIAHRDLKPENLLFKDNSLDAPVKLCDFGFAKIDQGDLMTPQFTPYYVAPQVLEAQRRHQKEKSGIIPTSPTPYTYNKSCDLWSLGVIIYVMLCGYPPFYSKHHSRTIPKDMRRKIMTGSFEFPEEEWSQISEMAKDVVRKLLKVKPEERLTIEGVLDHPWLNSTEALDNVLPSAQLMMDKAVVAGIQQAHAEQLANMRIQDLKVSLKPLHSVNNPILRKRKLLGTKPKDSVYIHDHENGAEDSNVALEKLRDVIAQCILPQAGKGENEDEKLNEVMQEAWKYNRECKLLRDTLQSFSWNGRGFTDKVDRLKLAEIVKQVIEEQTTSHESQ
Chain of Serine/threonine-protein kinase STK11 (Homo sapiens) (Q15831 whole entry): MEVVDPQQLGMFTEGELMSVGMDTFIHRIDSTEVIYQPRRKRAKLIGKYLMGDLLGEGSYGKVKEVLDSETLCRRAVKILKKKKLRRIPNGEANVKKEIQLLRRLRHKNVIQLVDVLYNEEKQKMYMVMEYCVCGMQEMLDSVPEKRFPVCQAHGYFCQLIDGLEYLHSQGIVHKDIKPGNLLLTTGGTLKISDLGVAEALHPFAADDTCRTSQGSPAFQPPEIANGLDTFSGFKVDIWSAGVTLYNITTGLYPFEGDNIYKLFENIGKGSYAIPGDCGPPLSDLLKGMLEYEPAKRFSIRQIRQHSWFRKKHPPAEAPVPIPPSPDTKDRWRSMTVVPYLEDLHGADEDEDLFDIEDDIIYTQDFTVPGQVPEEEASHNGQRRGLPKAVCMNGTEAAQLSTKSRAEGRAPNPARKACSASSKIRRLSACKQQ

Cc1ccc(NC(=O)C2(C(=O)Nc3ccc(Nc4ncc(F)c(-c5cc(F)c6nc(C)n(C(C)C)c6c5)n4)cc3)CC2)cc1
inhibition [1]: 12% | inhibition [2]: 12% | inhibition [3]: 25% | inhibition [4]: 17% | inhibition [5]: 32% | inhibition [6]: 7% | VRT(t) [7]: 2 h | Activity (HeLa): Active | Activity [8]: Non-Toxic | inhibition [9]: 12% | inhibition (T47D [10]): Active | inhibition [11]: 34% | inhibition [12]: 1% | inhibition [13]: 44% | inhibition [14]: 0% | inhibition [15]: 5% | inhibition [16]: 39% | inhibition [17]: 72% | inhibition [18]: 0% | inhibition [19]: 89%

COc1cc2nccc(Oc3ccc(NC(=O)C4(C(=O)Nc5ccc(F)cc5)CC4)cc3)c2cc1OC [CABOZANTINIB]
inhibition (T47D [20]): Active | inhibition [21]: Active
